Legend:
Format in all cases: functional
786-0 = assay: Growth inhibition of human 786-0 cells after 48 hrs by sulforhodamine B assay; settings: 786-0, 48 h
Summary of the method: (§1)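 NCI 60-cell-line main test over a five-log dose range. GI50 is the molar concentration giving half-growth inhibition, reported as log molar. Subpanel values are median GI50 across that subpanel's lines. Where 50% inhibition was not reached within the tested interval, the highest tested concentration was used.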

NCI-H226 = assay: Growth inhibition of human NCI-H226 cells after 48 hrs by sulforhodamine B assay; settings: NCI-H226, 48 h; summary of the method: as §1
[1] = Growth inhibition of human prostate cancer cell after 48 hrs by sulforhodamine B assay; settings: Cancer cell lines
Summary of the method: (§2)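 Subpanel median growth inhibitory concentration: the average sensitivity of each tumor-type subpanel of the NCI 60-cell-line panel, derived from per-cell-line GI50 values. GI50 values came from a five log dose range and are expressed as log molar concentration for 50% net growth inhibition.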

[2] = Growth inhibition of human leukemia cell after 48 hrs by sulforhodamine B assay; summary of the method: as §2
A549 = assay: Growth inhibition of human A549 cells after 48 hrs by sulforhodamine B assay; settings: A549, 48 h; summary of the method: as §1
[3] = Growth inhibition of human CNS cancer cell after 48 hrs by sulforhodamine B assay; settings: Cancer cell lines; summary of the method: as §1
[4] = Growth inhibition of human colon cancer cell after 48 hrs by sulforhodamine B assay; settings: Cancer cell lines; summary of the method: as §2
SK-MEL-2 = assay: Growth inhibition of human SK-MEL-2 cells after 48 hrs by sulforhodamine B assay; settings: SK-MEL-2, 48 h; summary of the method: as §1
UACC-257 = assay: Growth inhibition of human UACC257 cells after 48 hrs by sulforhodamine B assay; settings: UACC-257, 48 h
Summary of the method: (§3)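 NCI 60-cell-line main screen across nine tumor types, with five log dose range per compound. GI50 is the molar concentration giving half growth inhibition, reported as the log of the molar concentration that inhibits 50% net cell growth.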

[5] = Growth inhibition of human ovarian cancer cell after 48 hrs by sulforhodamine B assay; settings: Cancer cell lines; summary of the method: as §2
[6] = Growth inhibition of human renal cancer cell after 48 hrs by sulforhodamine B assay; settings: Cancer cell lines; summary of the method: as §2
MDA-MB-435 = assay: Growth inhibition of human MDA-MB-435 cells after 48 hrs by sulforhodamine B assay; settings: MDA-MB-435, 48 h; summary of the method: as §1
[7] = Growth inhibition of human non-small lung cancer cell after 48 hrs by sulforhodamine B assay; settings: Cancer cell lines; summary of the method: as §2
MCF7 [8] = assay: Growth inhibition of human MCF7 cells after 48 hrs by sulforhodamine B assay; settings: MCF7, 48 h; summary of the method: as §1
[9] = Growth inhibition of human melanoma cell after 48 hrs by sulforhodamine B assay; summary of the method: as §2
[10] = Growth inhibition of human breast cancer cell after 48 hrs by sulforhodamine B assay; settings: Cancer cell lines; summary of the method: as §2
HOP-62 = assay: Growth inhibition of human HOP62 cells after 48 hrs by sulforhodamine B assay; settings: HOP-62, 48 h; summary of the method: as §1
NCI/ADR-RES = assay: Growth inhibition of human NCI/ADR-RES cells after 48 hrs by sulforhodamine B assay; summary of the method: as §1
HCT-15 = assay: Growth inhibition of human HCT15 cells after 48 hrs by sulforhodamine B assay; settings: HCT-15, 48 h; summary of the method: as §1
BT-549 = assay: Growth inhibition of human BT549 cells after 48 hrs by sulforhodamine B assay; settings: BT-549, 48 h; summary of the method: as §1
A498 = assay: Growth inhibition of human A498 cells after 48 hrs by sulforhodamine B assay; settings: A498, 48 h; summary of the method: as §1
UACC-62 = assay: Growth inhibition of human UACC62 cells after 48 hrs by sulforhodamine B assay; settings: UACC-62, 48 h; summary of the method: as §3
NCI-H460 = assay: Growth inhibition of human NCI-H460 cells assessed as cell growth at 100 uM after 48 hrs by sulforhodamine B assay relative to control; settings: NCI-H460, 48 h, read-out: Activity
Summary of the method: (§4)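 One-dose pre-test on MCF7, NCI-H460 and SF-268. Cells were inoculated and pre-incubated on a microtiter plate, then given a single 10^-4 M dose and incubated 48 h. Growth was read spectrophotometrically and expressed as percent of untreated control cells; negative values indicate cell kill.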

SF-268 [11] = assay: Growth inhibition of human SF268 cells assessed as cell growth at 100 uM after 48 hrs by sulforhodamine B assay relative to control; settings: SF-268, 48 h, read-out: Activity; summary of the method: as §4
MCF7 [12] = assay: Growth inhibition of human MCF7 cells assessed as cell growth at 100 uM after 48 hrs by sulforhodamine B assay relative to control; settings: MCF7, 48 h, read-out: Activity; summary of the method: as §4
OVCAR-3 = assay: Growth inhibition of human OVCAR-3 cells after 48 hrs by sulforhodamine B assay; settings: OVCAR-3, 48 h; summary of the method: as §1
SF-539 = assay: Growth inhibition of human SF539 cells after 48 hrs by sulforhodamine B assay; settings: SF-539, 48 h; summary of the method: as §1
SN12C = assay: Growth inhibition of human SN12C cells after 48 hrs by sulforhodamine B assay; summary of the method: as §3
SF-268 [13] = assay: Growth inhibition of human SF268 cells after 48 hrs by sulforhodamine B assay; settings: SF-268, 48 h; summary of the method: as §1
SNB-75 = assay: Growth inhibition of human SNB75 cells after 48 hrs by sulforhodamine B assay; settings: SNB-75, 48 h; summary of the method: as §3
COLO 205 = assay: Growth inhibition of human COLO205 cells after 48 hrs by sulforhodamine B assay; settings: COLO 205, 48 h; summary of the method: as §1

## CCC(NC(=O)Nc1nc2ccccc2s1)(C(F)(F)F)C(F)(F)F
786-0
  GI50: 20 µM
NCI-H226
  GI50: 15.8 µM
[1]
  GI50: 18.2 µM
[2]
  GI50: 22.9 µM
A549
  GI50: 15.8 µM
[3]
  GI50: 11.7 µM
[4]
  GI50: 18.6 µM
SK-MEL-2
  GI50: 15.8 µM
UACC-257
  GI50: 20 µM
[5]
  GI50: 17.8 µM
[6]
  GI50: 15.1 µM
MDA-MB-435
  GI50: 20 µM
[7]
  GI50: 18.6 µM
MCF7 [8]
  GI50: 15.8 µM
[9]
  GI50: 17.4 µM
[10]
  GI50: 18.2 µM

## CC(NC(=O)Nc1nc2ccccc2s1)(C(F)(F)F)C(F)(F)F
HOP-62
  GI50: 31.6 µM
NCI/ADR-RES
  GI50: > 100 µM
[1]
  GI50: 56.2 µM
HCT-15
  GI50: > 100 µM
[2]
  GI50: 21.9 µM
BT-549
  GI50: > 100 µM
[3]
  GI50: 25.7 µM
[4]
  GI50: 42.7 µM
A498
  GI50: 100 µM
UACC-62
  GI50: > 100 µM
[5]
  GI50: 39.8 µM
[6]
  GI50: 28.2 µM
[7]
  GI50: 33.9 µM
[9]
  GI50: 42.7 µM
[10]
  GI50: 50.1 µM

## CCC(NC(=O)Nc1c(Cl)cc(Cl)cc1Cl)(C(F)(F)F)C(F)(F)F
NCI-H460
  growth at 100 µM: 81%
SF-268 [11]
  growth at 100 µM: 98%
MCF7 [12]
  growth at 100 µM: 88%

## CCC(NC(=O)Nn1cnnc1)(C(F)(F)F)C(F)(F)F
NCI-H460
  growth at 100 µM: 94%
SF-268 [11]
  growth at 100 µM: 105%
MCF7 [12]
  growth at 100 µM: 84%

## CC(NC(=O)Nn1cnnc1)(C(F)(F)F)C(F)(F)F
NCI-H460
  growth at 100 µM: 94%
SF-268 [11]
  growth at 100 µM: 105%
MCF7 [12]
  growth at 100 µM: 81%

## O=c1[nH]cc(F)c(=O)[nH]1 [FLUOROURACIL]
HOP-62
  GI50: 0.398 µM
NCI/ADR-RES
  GI50: 0.316 µM
[1]
  GI50: 0.912 µM
OVCAR-3
  GI50: 0.0158 µM
SF-539
  GI50: 0.0631 µM
[2]
  GI50: 0.562 µM
SN12C
  GI50: 0.501 µM
[3]
  GI50: 1.35 µM
[4]
  GI50: 0.186 µM
A498
  GI50: 0.398 µM
SF-268 [13]
  GI50: 1.58 µM
[5]
  GI50: 1.82 µM
[6]
  GI50: 0.575 µM
SNB-75
  GI50: 79.4 µM
[7]
  GI50: 2 µM
COLO 205
  GI50: 0.158 µM
MCF7 [8]
  GI50: 0.0794 µM
[9]
  GI50: 0.933 µM
[10]
  GI50: 1.38 µM

## CCC(NC(=O)Nc1nnc[nH]1)(C(F)(F)F)C(F)(F)F
NCI-H460
  growth at 100 µM: 86%
SF-268 [11]
  growth at 100 µM: 102%
MCF7 [12]
  growth at 100 µM: 102%

## CC(NC(=O)Nc1nnc[nH]1)(C(F)(F)F)C(F)(F)F
NCI-H460
  growth at 100 µM: 111%
SF-268 [11]
  growth at 100 µM: 111%
MCF7 [12]
  growth at 100 µM: 98%

## CC(NC(=O)Nc1c(Cl)cc(Cl)cc1Cl)(C(F)(F)F)C(F)(F)F
NCI-H460
  growth at 100 µM: 103%
SF-268 [11]
  growth at 100 µM: 96%
MCF7 [12]
  growth at 100 µM: 89%

## CCC(NC(=O)Nc1c(Cl)cccc1Cl)(C(F)(F)F)C(F)(F)F
NCI-H460
  growth at 100 µM: 79%
SF-268 [11]
  growth at 100 µM: 101%
MCF7 [12]
  growth at 100 µM: 75%

## CC(NC(=O)Nc1c(Cl)cccc1Cl)(C(F)(F)F)C(F)(F)F
NCI-H460
  growth at 100 µM: 85%
SF-268 [11]
  growth at 100 µM: 84%
MCF7 [12]
  growth at 100 µM: 82%

Source: ChEMBL document CHEMBL1287654, “Anticancer activity of N-bis(trifluoromethyl)alkyl-N'-(polychlorophenyl) and N'-(1,2,4-triazolyl) ureas” (2010)
